Beta apoptosis – beta cell apoptosis inhibition. actives 0.8% (n = 300,000). INS-1E cytokine-induced death, ATP luminescence, 48 h; percent of positive-control rescue, neutral wells zero. AID 435005. protection from apoptosis, % (no concentration beside the values);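 active means Every replicate reaches about 75%, or at least half do and their mean reaches it too, limit read from the data; inconclusive means At least half of replicates reach the limit but their mean does not; inactive means Under half of replicates reach the limit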;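 further: 0% = cytokine-treated negative control wells and 100% = positive control rescue; higher means more ATP so stronger rescue from cytokine killing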
PolyA inh – inhibitors of polyadenylation in S. cerevisiae; activity score, % at 12 µM; AID 1875; S. cerevisiae SKY197-pL101 polyadenylation reporter, beta-gal luminescence; efflux-impaired pdr1/pdr3 knockout yeast; score 100 = 6 SD above DMSO; actives 0.02% (n = 300,000);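 active means lowest replicate activity score at least 50, where 100 means six control SD above control mean; inconclusive means lowest score under 50 but half or more replicates reach 50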;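 further: yeast exposed to compound for 9 h at 30 °C; higher score means more reporter readthrough which indicates perturbed polyadenylation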
HIF activator – HIF pathway transcriptional activation | U2OS HRE-luciferase reporter, luminescence; normalized: DMSO 0%, desferrioxamine 100% | activation, % at 7.5 µM (by protocol) | actives 0.32% (n = 300,000) | AID 1910;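 active means mean activation of at least 10% of the iron chelator positive control signal, with at least half of replicates also reaching 10%; inconclusive means mean and replicate majority disagree about reaching 10%; inactive means mean and most replicates under 10%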
T cruzi inh – blocks replication of Trypanosoma cruzi. T. cruzi beta-gal in NIH3T3, luminescence, 90 h. inhibition, % (test concentration not listed). actives 1.4% (n = 300,000);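 active means mean inhibition across valid replicates above about 55%, limit read from the data; inconclusive means mean below that limit but half or more replicates reach it; inactive means mean below it, under half of replicates reach it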;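 further: signal also drops with host cell toxicity which is not excluded here; 0% = plate median of DMSO wells and 100% = zero luminescence signal; higher percent means less beta-gal luminescence so fewer parasites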
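Material: NIH/3T3 host cells with β-galactosidase reporter T. cruzi; Input: 5,000 host fibroblasts per well; Medium: DMEM, 2% fetal bovine serum; Compound: 50 nL DMSO compound solution per well; Schedule: 3 h host attachment, then at least 90 h co-culture; Detection: luminescent β-galactosidase signal after 60 min lysis.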
Calb FLC – C. albicans growth modulation with fluconazole; AID 1979; growth inhibition, % (no concentration beside the values); actives 0.57% (n = 300,000); C. albicans CaCi-2 (fluconazole-resistant clinical isolate) + fluconazole, Alamar Blue growth, 48 h;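 active means growth inhibition above about 58% in most replicates, limit read from the data, passing the limit was not always enough; inconclusive means exactly half the replicates above a set limit; inactive means most replicates below a set limit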;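 further: all wells also contain fluconazole at 8 µg/ml as a sub-toxic cotreatment; 0% = median of DMSO wells and 100% = median of geldanamycin control wells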
CSC inhib – cancer stem cell inhibition | inhibition, % at 7.5 µM | cancer stem cell-like cells viability, luminescence | actives 1.1% (n = 300,000) | AID 2717; in the data active means inhibition above about 75%; inconclusive means no clear call, values can overlap the other calls; tested in HMLE shEcad cells
* hit, by the source's call; ? = inconclusive; . = no result given. An excerpt weighted towards active compounds, which were near 3.1% of everything screened.

SMILES	Beta apoptosis	PolyA inh	HIF activator	T cruzi inh	Calb FLC	CSC inhib
N#CC(c1ccccc1)c1ccc2c(C(F)(F)F)cc(C(F)(F)F)nc2n1 (stereo not drawn)	93*	-10	1	12	-4	-6
Cc1cccc(C)c1NC(=O)CN(C)C(C)C(=O)NCC(=O)Nc1ccc(F)c(F)c1F (stereo not drawn)	0	.	.	.	.	-5
Cc1cccc2cc(CN(CCCN(C)C)C(=S)NCCc3ccccc3)c(=O)[nH]c12	5	9	-1	62*	6	1
COc1ccc(NC(=O)Cc2ccsc2)cc1S(=O)(=O)N1CCOCC1	-3	.	.	.	.	.
CN(C(=O)c1ccco1)c1nc(-c2ccc(F)cc2)cs1	0	-16	2	-7	-12	-5
O=C(N/N=C/c1c(O)ccc2ccccc12)c1ccc(CO)nc1	.	-17	34*	9	11	87*
O=C(CCc1ccccc1)NNC(=S)NC(=O)c1ccc(Cl)cc1	.	-32	0	-47	80*	4
Cc1ccc(NC(=O)COC(=O)c2nn(C)c(=O)c3ccccc23)cc1F	0	.	.	.	.	-18
C[C@@]12C(=O)OC(=O)[C@]1(C)C1CCC2O1	79*	.	.	.	.	109*
CCN(CC)CCNCC(O)(c1ccc(Cl)cc1)c1ccc(Cl)cc1	19	-22	0	-7	-20	3
O=C(NC(Nc1nc2ccc([N+](=O)[O-])cc2s1)(C(F)(F)F)C(F)(F)F)c1ccccc1Cl	109*	-23	0	55*	64	98*
COc1ccc(CC(=O)Nc2cccc(S(=O)(=O)N3CCCCCC3)c2)cc1OC	87*	-5	-1	-103	-3	10
Cc1ccc(-c2nnc3c(C(F)(F)F)nc4ccccc4n23)cc1	4	10	0	-1	37	-6
Cc1ccc(C23CC4CC(CC(NC(=O)NCCN(C)C)(C4)C2)C3)cc1	-1	-1	0	59*	18	5
O=C(Nc1ccccc1)OCN1C(=O)c2ccccc2C1=O	-3	6	0	9	69*	-8
CC(C)C(=O)NC(=S)/C=C1/N(C)c2ccccc2C1(C)C	109*	6	-1	38	-11	-2
COc1cccc(NC(=O)c2ccc3nc(C)sc3c2)c1	0	1	3	-6	99*	1
CN(C)c1ccc2nc3ccc(=[N+](C)C)cc-3sc2c1	.	.	-1	43	.	96*
CS(=O)(=O)c1ncc(Cl)c(C(=O)Nc2ccc(N3CCOCC3)cc2)n1	-6	2	1	42	-6	?
c1ccc(CCNc2ncnc3sccc23)nc1	50	-19	2	4	26	-1
COc1cc(OC)cc(C(=O)N[C@H](C(=O)OCC(=O)Nc2cccnc2Cl)C(C)C)c1	-3	.	.	.	.	.
CCOc1ccccc1N1CC(C(=O)Nc2cc(S(C)(=O)=O)ccc2Cl)CC1=O (stereo not drawn)	-12	-18	1	1	-7	-4
Cc1ccc(CNC(=O)CCc2ccc(S(=O)(=O)NC3CCCCC3)cc2)cc1	-2	-20	-1	-5	-1	-7
O=C1/C(=C/c2cccc(F)c2)Oc2cc(O)ccc21	-3	-17	-2	11	10	6
Cc1ccc([N+](=O)[O-])cc1N(CC(=O)NC1CCCC1)S(C)(=O)=O	-4	.	0	7	-19	0
SMILES	Beta apoptosis	PolyA inh	HIF activator	T cruzi inh	Calb FLC	CSC inhib
Cc1cc(C)nc(NC(=O)/C=C/c2ccccc2Cl)n1	8	-8	1	11	22	.
COc1ccccc1NCC(O)Cn1c2ccccc2c2ccccc21 (stereo not drawn)	-1	-12	0	38	19	52
Cc1ccccc1-n1c(-c2ccc(Cl)cc2)cnc1SCC(=O)NC1CCS(=O)(=O)C1 (stereo not drawn)	.	14	-1	10	12	3
O=C(O)/C=C/c1ccc(-n2ccnc2)cc1	-3	-9	0	-6	-1	-15
CCc1ccc(Nc2n[n+](-c3ccccc3)c(-c3ccc(OCc4ccccc4)cc3)s2)cc1	60	18	0	55*	1	27
O=C(Nc1cccnc1)C12CC3CC(CC(C3)C1)C2	-3	6	0	-2	-4	-9
CC1CCCC/C1=N/Nc1ccc([N+](=O)[O-])cc1[N+](=O)[O-] (stereo not drawn)	9	0	0	2	10	.
Oc1cccc(Nc2c3ccccc3nc3ccccc23)c1	.	15	4	70*	13	56
O=C(Nc1nc(-c2ccc(Cl)s2)cs1)c1cccs1	8	-13	2	76*	-10	-6
COc1ccc(C(=O)Nc2ncc3c(n2)CC(C)CC3=O)cc1 (stereo not drawn)	-1	5	0	64*	-7	-3
CCC(=O)OCCNc1cc(Sc2nc3ccccc3s2)c2nonc2c1[N+](=O)[O-]	22	-47	0	46	0	106*
Cc1ccc(CN(CC(O)COc2cccc3[nH]cc(C)c23)C(C)(C)C)cc1 (stereo not drawn)	-2	-24	-2	32	-26	76*
Cc1ccc(-c2ccc(/C=C3\SC(N4CCOCC4)=NC3=O)o2)cc1	3	15	0	66*	-4	20
O=S(=O)(Nc1ccc(-c2csc(-c3ccccc3)n2)cc1)c1ccc(F)cc1	17	18	0	68*	-1	.
Cc1ccc(S(=O)(=O)Nc2c(C)cc(C)nc2Cl)cc1	-1	1	-34	-13	-14	-3
CCOC(=O)c1c(C)oc2c1cc(O)c1ccccc12	-11	13	3	-11	9	-8
COc1ccc2cc3c(N)nn(C(=O)Cc4c[nH]c5ccccc45)c3nc2c1	-28	-13	14*	7	8	51
c1ccc(N2CCN(Cc3nc4ccccc4[nH]3)CC2)nc1	-4	0	-1	-3	4	-2
O=[N+]([O-])c1ccc(/C=N/Nc2ccnc3cc(Cl)ccc23)o1	107*	-18	1	23	-22	15
CCCCCCCC[n+]1c(C)n(-c2ccccc2)c2ccc(NC(C)=O)cc21	102*	14	-1	65*	?	-2
O=C(CSCc1ccc(Cl)cc1)Nc1ccc2c(c1)OCCO2	0	7	1	3	-2	-11
COc1ccc([C@@H]2CC=C(C(=O)O)[C@H](c3ccc(Cl)cc3)N2S(=O)(=O)c2ccc(C)cc2)cc1OC	3	.	.	.	.	-11
